Like-named read-outs stand apart in the source and are kept apart here.

The subject of data set [1] is MDA-MB-231 (triple-negative breast cancer). In words: Antiproliferative activity, SRB assay, MDA-MB-231. The format is cell-based, human. (In general: Sulforhodamine B stains cellular protein and so reports cell mass.)
The subject of data set [2] is A549 (lung carcinoma). In words: Antiproliferative activity, SRB assay, A549. The format is cell-based, human.
Data set [3] relates to KB (epidermoid carcinoma of the nasopharynx). In words: Antiproliferative activity, SRB assay, KB. The format is cell-based, human. The conditions noted are these: read-out: IC50 KB.
The subject of data set [4] is KB-VIN (P-gp-overexpressing MDR subline of KB). In words: Antiproliferative activity, SRB assay, KB-VIN. The following applies: read-out: IC50 KB-VIN, 50% reduction relative to untreated cells.
Data set [5] deals with MCF-7 (estrogen receptor-positive and HER2-negative breast cancer). The data set is described as follows: Antiproliferative activity, SRB assay, MCF-7. The class given is cell-based, human.
Data set [6] concerns horse's blood (red blood cells). In words: In vitro hemolytic assay. The format is cell-based. The following applies: up to 500 μM.
Data set [7] has as its system MDA-MB-231 cells. The data set is described as follows: Cell cycle analysis by flow cytometry. The following applies: MDA-MB-231, 24 h; for accumulation of sub-G1 cells: dose-dependent; for effect on cell cycle progression: flow cytometry, PI staining; for propidium iodide (PI) signals: higher concentrations. The class given is cell-based, human. An outline of the steps: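 MDA-MB-231 cells were exposed to test compound for 24 h at the indicated concentrations, with DMSO as vehicle control. DNA content was stained with propidium iodide/RNase. Cell-cycle distribution, including the sub-G1 fraction, was read by flow cytometry.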
On the technique in general: In flow cytometry, cells or beads pass a laser one at a time.

Data set [8] deals with all tested human tumor cell lines, including MDR subline. In words: Antiproliferative activity, all tested human tumor cell lines. The class given is cell-based. The conditions noted are these: read-out: IC50 values against all tested human tumor cell lines.
Data set [9] has as its system MDA-MB-231 cells. The data set is described as follows: Immunocytochemistry. The format is cell-based, human. The following applies: MDA-MB-231, 24 h. A digest of the protocol: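 MDA-MB-231 cells were seeded on chamber slides 24 h before a 24 h exposure, with 0.1% DMSO as control. Cells were fixed in 4% paraformaldehyde/PBS and permeabilised with 0.5% Triton X-100. They were probed with mouse anti-α-tubulin, then FITC anti-mouse IgG, with DAPI for nuclei. Confocal projections used 12–18 sections at 0.6–1 μm intervals. Each concentration was repeated at least twice.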

The subject of data set [10] is KB-VIN (P-gp-overexpressing MDR subline of KB).
[11] abbreviates: read-out: IC50 MDA-MB-231, SRB assay, 50% reduction relative to untreated cells.
The mark [12] stands for this setting: read-out: IC50 A549, SRB assay, 50% reduction relative to untreated cells.
Setting [13] is: SRB assay, 50% reduction relative to untreated cells.
The mark [14] stands for this setting: read-out: IC50 MCF-7, SRB assay, 50% reduction relative to untreated cells.
The mark [15] stands for this setting: Homo sapiens, MDA-MB-231, read-out: IC50 MDA-MB-231.
Where [16] appears, read: Homo sapiens, A549, read-out: IC50 A549.
[17] abbreviates: Homo sapiens, MCF7, read-out: IC50 MCF-7.

As a reminder, the IC50 is the point on the concentration scale where inhibition reaches its midpoint. As to `C=CC(=C)CC[C@]1(C)[C@H](C)C[C@H](OC)[C@@]23C(=C[C@H](OC(=O)[C@@H](C)CC)C[C@@H]12)[C@@H](OC(C)=O)O[C@H]3OC(C)=O` [Compound 6, (2R,5S,6S,−8R,9R,10S,18R,19S)-18,19-di-O-acetyl-18,19-epoxy-6-methoxy-2-(2′-methylbutanoyloxy)-cleroda-3,13(16),14-triene], the 50% inhibitory concentration (IC50) stood at 4900 nM in data set [1] (setting [11]); 5040 nM in data set [2] (setting [12]); 5230 nM in data set [3] (setting [13]); 5.19 µM in [4]; 5820 nM in data set [5] (setting [14]).

Regarding `C=CC(=C)CCC1(C)C(C)CC(O)C23C(=CC(OC(=O)/C=C/C=C/CCCCC)CC12)C(OC(C)=O)OC3OC(C)=O` (stereo not drawn) [Compound 19, corymbulosin A], in [6], the “hemolytic activity (in words)” value was “most potent activity but only at the unusually high concentration of 500 μM”. In addition, the IC50 was 430 nM in data set [1] (setting [11]); 450 nM in data set [2] (setting [12]); 420 nM in data set [3] (setting [13]); 0.45 µM in data set [4]; 440 nM in [5] (setting [14]). For the same compound, the “accumulation of sub-G1 cells” value in data set [7] is “except with compound 19”. In data set [7], the “effect on cell cycle progression” value is given as “no effect on cell cycle progression”.

As for caseamembrin S [Compound 16], the IC50 turned out to be 450 nM in data set [1] (setting [11]); 580 nM in [2] (setting [12]); 530 nM in [3] (setting [13]); 0.9 µM in [4]; 660 nM in [5] (setting [14]). The “accumulation of sub-G1 cells” value in data set [7] was “significant accumulations of sub-G1 cells”. Further, in data set [7], the “effect on cell cycle progression” value is reported as “no effect on cell cycle progression”. In addition, in data set [7], the “propidium iodide (PI) signals” value was “decreased unusually and dramatically in all cells”.

As to `C=CC(=C)CC[C@]1(C)[C@H](C)C[C@H](OC)[C@@]23C(=C[C@H](OC(=O)CC)C[C@@H]12)[C@@H](OC(C)=O)O[C@H]3OC(C)=O` [Compound 4, (2R,5S,6S,8R,9R,10S,18R,−19S)-18,19-di-O-acetyl-18,19-epoxy-6-methoxy-2-propionyloxy-cleroda-3,13(16),14-triene], the 50% inhibitory concentration (IC50) in data set [1] (setting [11]) came to 4950 nM; in data set [2] (setting [12]), 4600 nM; in data set [3] (setting [13]), 5190 nM; in [4], 4.92 µM; in [5] (setting [14]), 4940 nM.

Regarding `C=CC(=C)CC[C@]1(C)[C@H]2C[C@@H](OC(=O)C(C)CC)C=C3[C@H](OC(C)=O)O[C@H](OC(C)=O)[C@@]32[C@H](O)C[C@@H]1C` (stereo partly drawn) [Compound 18, caseamembrin E], the IC50 is 400 nM in [1] (setting [15]); 530 nM in data set [2] (setting [16]); 430 nM in data set [3] (Homo sapiens); 550 nM in data set [5] (setting [17]); 400 to 1000 nM in data set [8].

Regarding `C=CC(=C)CC[C@]1(C)[C@H](C)C[C@H](OC)[C@@]23C(=C[C@H](OC(=O)C(C)C)C[C@@H]12)[C@@H](OC(C)=O)O[C@H]3OC(C)=O` [Compound 3, (2R,5S,6S,8R,9R,10S,18R,19S)-18,19-di-O-acetyl-18,19-epoxy-6-methoxy-2-isobutanoyloxycleroda-3,13(16),14-triene], the IC50 in data set [1] (setting [11]) stood at 490 nM; in data set [2] (setting [12]) it was 470 nM; in [3] (setting [13]), 450 nM; in data set [5] (setting [14]), 500 nM; in [10], 490 nM. For the same compound, the “cell morphology (microtubules, chromatin)” value in data set [9] (1.5 μM (3-fold IC50)) is “normal morphology with intact nuclei and a clear microtubule network”; in data set [9] (4.9 μM (10-fold IC50)), “fragmented and dispersed chromatin (arrowhead) with an apoptotic microtubule array”. In data set [9] (1.5 and 4.9 μM), the induction of apoptosis entry is “induced apoptosis in a dose-dependent manner”. In addition, the “accumulation of sub-G1 cells” value in data set [7] is “significant accumulations of sub-G1 cells”. Besides, the “effect on cell cycle progression” value in [7] was “no effect on cell cycle progression”.

Turning to `C=CC(=C)CCC1(C)C(C)CC(O)C23C(=CC(OC(=O)C(C)CC)CC12)C(OC(C)=O)OC3OC(C)=O` (stereo not drawn) [Compound 17, 18,19-di-O-acetyl-18,19-epoxy-6-hydroxy-2-(2′-methylbutanoyloxy)cleroda-3,13-(16),14-triene], the IC50 in data set [1] (setting [11]) worked out at 540 nM; in data set [2] (setting [12]), 4150 nM; in data set [3] (setting [13]), 730 nM; in [4] it was 4.07 µM; in data set [5] (setting [14]) it was 890 nM. In addition, in data set [7], the “accumulation of sub-G1 cells” value was “significant accumulations of sub-G1 cells”. Further, the “effect on cell cycle progression” value in [7] was “no effect on cell cycle progression”. The “propidium iodide (PI) signals” value in [7] was “decreased unusually and dramatically in all cells”.

As to `C=CC(=C)CC[C@]1(C)[C@H](C)C[C@H](OC(=O)CCCCCCCCC)[C@@]23C(=C[C@H](OC(C)=O)C[C@@H]12)[C@@H](OC(C)=O)O[C@H]3OC(C)=O` [Compound 9, (2R,5S,6S,8R,9R,10S,18R,19S)-2,18,19-tri-O-acetyl-18,19-epoxy-6-decanoyloxycleroda-cleroda-3,13(16),14-triene], the IC50 in [1] (setting [11]) stood at 20500 nM; in data set [2] (setting [12]) it was 40200 nM; in [3] (setting [13]), 19800 nM; in data set [4], 39.2 µM; in data set [5] (setting [14]), 31700 nM.

As for `CC(=O)O[C@H]1C(=O)[C@@]2(C)[C@H]([C@H](OC(=O)c3ccccc3)[C@]3(O)C[C@H](OC(=O)[C@H](O)[C@@H](NC(=O)c4ccccc4)c4ccccc4)C(C)=C1C3(C)C)[C@]1(OC(C)=O)CO[C@@H]1C[C@@H]2O` [Paclitaxel, reference compound], the IC50 in data set [1] (setting [15]) came to 8.36 nM; in data set [2] (setting [16]), 6.53 nM; in [3] (Homo sapiens) it was 7.07 nM; in [5] (setting [17]), 12.1 nM.

In the case of `C=CC(=C)CC[C@]1(C)[C@H](C)C[C@H](OC(=O)CCCCC)[C@@]23C(=C[C@H](O)C[C@@H]12)[C@@H](OC(C)=O)O[C@H]3OC(C)=O` [Compound 14, (2R,5S,6S,8R,−9R,10S,18R,19S)-18,19-di-O-acetyl-18,19-epoxy-2-hydroxy-6-hexanoyloxycleroda-3,13(16),14-triene], the half-maximal inhibitory concentration (IC50) in [1] (setting [11]) came to 4730 nM; in data set [2] (setting [12]), 4760 nM; in data set [3] (setting [13]), 4740 nM; in [4], 4.88 µM; in data set [5] (setting [14]) it was 5190 nM.
